Source: PubChem BioAssay (several laboratories)
CHT inh = inhibitors of human choline transporter CHT; B-score at 10 µM; CHT-expressing cells, membrane potential dye, choline response; hits give low values; AID 488975, 2010; 310,000 tested, 0.86% active;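 active means B-score over 3 SD under the library average, and starting fluorescence ratio not unusually high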;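 further: choline stimulus applied at its EC90 after an EC20 pre-addition; B-score computed on integrated fluorescence ratio after choline addition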
Target sequence (Q9GZV3 whole entry, looked up): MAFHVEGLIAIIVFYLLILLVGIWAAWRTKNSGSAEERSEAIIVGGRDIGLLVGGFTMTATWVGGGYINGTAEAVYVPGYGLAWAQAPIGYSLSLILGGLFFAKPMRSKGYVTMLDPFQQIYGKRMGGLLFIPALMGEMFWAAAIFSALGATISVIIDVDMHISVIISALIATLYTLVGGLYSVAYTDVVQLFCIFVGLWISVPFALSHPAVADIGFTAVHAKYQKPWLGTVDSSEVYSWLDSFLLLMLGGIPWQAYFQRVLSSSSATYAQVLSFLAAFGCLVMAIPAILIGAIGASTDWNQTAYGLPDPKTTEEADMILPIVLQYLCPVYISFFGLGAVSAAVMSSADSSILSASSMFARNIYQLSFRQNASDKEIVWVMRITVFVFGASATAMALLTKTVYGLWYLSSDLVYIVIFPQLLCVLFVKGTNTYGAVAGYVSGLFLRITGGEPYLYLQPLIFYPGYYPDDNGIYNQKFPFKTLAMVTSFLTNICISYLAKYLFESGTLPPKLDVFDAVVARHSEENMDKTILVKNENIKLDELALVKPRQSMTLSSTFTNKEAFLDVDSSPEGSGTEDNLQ
CHT allo act = CHT positive allosteric modulators, primary screen, cell-based, membrane potential dye, choline EC20 | High affinity choline transporter 1 (Homo sapiens), Q9GZV3 | CHT-expressing cells; hits give high values; LV-AA mutant CHT in HEK293 cells | B-score at 10 µM | 310,000 tested, 0.49% active;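 active means initial fluorescence not abnormally high and integrated response B-score, plate-corrected, over 3 SD above library mean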
T cruzi inh = inhibitors of intracellular T. cruzi growth, primary screen, luminescence, NIH3T3 host cells; T. cruzi beta-gal in NIH3T3, 90 h; 300,000 tested, 1.4% active; inhibition, % (no concentration beside the values);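 active means mean inhibition across valid replicates above about 55%, limit read from the data; inconclusive means mean below that limit but half or more replicates reach it; inactive means mean below it, under half of replicates reach it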;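 further: signal also drops with host cell toxicity which is not excluded here; higher percent means less beta-gal luminescence so fewer parasites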
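assay system = mouse NIH/3T3 fibroblasts infected with β-gal-expressing T. cruzi Tulahuen C4 | input = 5,000 NIH/3T3 host cells per well | buffer or medium = DMEM plus 2% FBS | timing = 3 h host attachment, then at least 90 h co-culture | measured by = GalScreen luminescence, 60 min | evaluation = luminescence reflecting intracellular parasite burden, expressed as percent inhibition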
PolyA inhibitor = polyadenylation inhibitors in yeast reporter cells, primary screen, luminescence, S. cerevisiae. S. cerevisiae SKY197-pL101 polyadenylation reporter, beta-gal luminescence; efflux-impaired pdr1/pdr3 knockout yeast; score 100 = 6 SD above DMSO. activity score, % at 12 µM. 300,000 tested, 0.02% active. AID 1875, 2009;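 active means lowest replicate activity score at least 50, where 100 means six control SD above control mean; inconclusive means lowest score under 50 but half or more replicates reach 50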;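 further: yeast exposed to compound for 9 h at 30 °C; higher score means more reporter readthrough which indicates perturbed polyadenylation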
Large screens that a line does not name were inactive. In the library only some 2.6% were active in any assay of this set; here they are far more common.

Cc1c(C)n(CC(O)CN2CCOCC2)c2ccccc12 (stereo not given)	none
Cc1ccc2c(C(=O)CCl)c(C)[nH]c2c1	T cruzi inh 56
COc1cccc(-n2c(CN3CCN(c4ccc(C)cc4)C(C)C3)nc3ccc([N+](=O)[O-])cc3c2=O)c1 (stereo not given)	none
N#CCC(=O)N/N=C/c1cc(-c2ccccc2)n(-c2ccc(Cl)cc2)c1-c1ccccc1	T cruzi inh 60
CCOC(=O)N1CCN(CC(=O)Nc2cc(OCC)ccc2OCC)CC1	none (no result: T cruzi inh, PolyA inhibitor)
Cc1nnc(SCC(=O)Nc2ccc([N+](=O)[O-])cc2)n1CC1CCCO1 (stereo not given)	none
Cc1cc(Cl)c(S(=O)(=O)NC(C(=O)O)C(C)C)cc1OCC(=O)NC1CCCCC1 (stereo not given)	none
Cc1ccc(S(=O)(=O)Cc2cc(F)c([N+](=O)[O-])cc2[N+](=O)[O-])cc1	CHT inh -6.4
COC(=O)c1ccc(OC(=O)CN2C(=O)c3ccccc3C2=O)cc1	none
CCc1ccc(S(=O)(=O)/N=C2\C=C(NS(=O)(=O)c3ccccc3)C(=O)c3ccccc32)cc1	none (no result: CHT inh, CHT allo act)
CCCCCCCCCCn1ccc(=N)cc1	T cruzi inh 77
CCc1ccccc1NC(=O)Cn1c(=O)n(-c2ccc(CC(=O)NCC3CCCO3)cc2)c(=O)c2ccccc21 (stereo not given)	none
Cc1ccc(C(=O)CCS(=O)(=O)c2ccc(Br)cc2)cc1	none
Cc1cc(C)n(-c2ccc3cccc(NS(C)(=O)=O)c3n2)n1	T cruzi inh 60
COc1ccc(CN2CCN(Cc3ccc(C(F)(F)F)cc3)CC2)c(OC)c1	none
Fc1cccc(NCCc2c[nH]c3ccccc23)n1	none
OCCN1CCN(Cc2cccc(Oc3ccc(Cl)cc3)c2)CC1	T cruzi inh 61
CCn1c(SCC(=O)N2CCCc3ccccc32)nc2cccnc21	none
CCOC(=O)C1CCN(C2CCN(C(=O)c3oc4c(C)c(C)ccc4c3C)CC2)CC1	none
Cc1ccc2[nH]c(C)c(/C=N/Nc3nc4ccccc4s3)c2c1	T cruzi inh 61
COc1cc(-c2nc(-c3ccccc3)c(-c3cc([N+](=O)[O-])ccc3C)[nH]2)cc(OC)c1OC	T cruzi inh 58
CCCN(CCC)CCNC(=O)C1CCN(Cc2nc(-c3ccc(Cl)cc3)oc2C)CC1	T cruzi inh 73
CC(C)=CCCC(C)CN1CCC(n2nccc2NC(=O)c2ccc3c(c2)OCO3)CC1 (stereo not given)	T cruzi inh 57, PolyA inhibitor inconclusive
Cc1ccc(-c2nc(NC(=O)c3nn(C)cc3[N+](=O)[O-])sc2C)cc1C	T cruzi inh 64
CC1CN(S(=O)(=O)c2ccc(C(=O)Nc3nnc(-c4ccc5c(c4)CCCC5)o3)cc2)CC(C)O1 (stereo not given)	T cruzi inh 61
C/C(=N\NC(=S)Nc1cccc(C)c1)c1ccco1	T cruzi inh 77
CCOc1ccc(NC(=O)CSc2nc(=O)n(Cc3cccnc3)c3c2CCC3)cc1	none
Cc1ccc(S(=O)(=O)Nc2ccc(N3CCN(C)CC3)nc2)cc1	T cruzi inh 58
CC(=O)Nc1ccc(Nc2ccc3c4c(cc(=O)n3C)-c3ccccc3C(=O)c24)cc1	T cruzi inh 56
O=[N+]([O-])c1cc2cccnc2c2ncccc12	CHT allo act 7
CCN(CC)S(=O)(=O)c1ccc(C)c(NC(=O)Cn2cnc3cc([N+](=O)[O-])ccc3c2=O)c1	T cruzi inh 85
CC(C)(C)c1cc(C(=O)NCCN2CCCC2)cc(C(C)(C)C)c1	T cruzi inh 71
COc1ccc(C(C)NCCC(c2ccc(OC(C)C)cc2)c2ccccc2OC)cc1 (stereo not given)	CHT allo act 7.7, T cruzi inh inconclusive
Cc1cc(C(=O)N/N=C/c2ccc([N+](=O)[O-])cc2)c2ccccc2n1	none
COc1cc(O)c(C(CC(=O)N2CCCC(C)C2)c2ccc(N(C)C)cc2)c(OC)c1 (stereo not given)	none
Cc1ccc(-c2csc(NCCn3c(-c4ccncc4)nc4ccccc43)n2)cc1	T cruzi inh inconclusive
Cc1c[nH]c2cccc(OCC(CNC(C)(C)C)OC(=O)c3ccccc3)c12 (stereo not given)	CHT inh -11
COc1ccc(C(=O)Nc2c(-c3cccs3)c(=O)c3ccccc3n2C)cc1	none
COc1ccc(C(CC(=O)NCc2ccccc2)C(C)C)cc1 (stereo not given)	none (no result: T cruzi inh)
CCOC(=O)C1CCN(c2c(NCc3ccc(C(=O)NC4CCCC4)cc3)c(=O)c2=O)CC1	none
Cc1cc(C)c(NC(=O)c2cccc3c2C(=O)N(C2CCCCC2)C3)c(C)c1	none
Cc1ccc(C(CNC(=O)C(=O)Nc2ccc3c(c2)OCCO3)N2CCN(C)CC2)cc1 (stereo not given)	none
COC(=O)c1cc2ccsc2n1CC(=O)Nc1ccc(N(C)C)cc1	T cruzi inh 55
CC(C)CCN1CCN(CCCn2cccn2)CC1CCO (stereo not given)	none
Cc1ccc(S(=O)(=O)/C(C#N)=C/c2c(N3CCN(C)CC3)nc3ccccn3c2=O)cc1	none
CC(C)(C)c1ccccc1NC(=O)CN1C(=O)NC(Cc2ccccc2)C1=O (stereo not given)	none
CCOc1cc(CNCCN2CCOCC2)ccc1OCc1ccccc1Cl	T cruzi inh 56
CCOc1ccc(CN2CCN(Cc3cccc4nonc34)CC2CCO)cc1 (stereo not given)	T cruzi inh 60
O=C(CSc1ncc(-c2ccccc2)n1C1CCCC1)N1CCc2ccccc21	T cruzi inh 64
Cc1ccc2nc(-c3ccccn3)c(Nc3ccccc3C)n2c1	T cruzi inh 62
CC(=O)c1ccc(N2CCN(C(=O)c3cc(-c4cccnc4)nc4ccc(Br)cc34)CC2)cc1	T cruzi inh 59 (no result: CHT inh)
COc1ccc(-n2nc(C(=O)NCC(=O)NCCN(C)C)c3ccccc3c2=O)c(OC)c1	none
COc1ccc(CN(C)CC(=O)c2c(N)n(Cc3ccccc3)c(=O)n(C)c2=O)c(OC)c1	T cruzi inh 59
COc1ccccc1OCc1nnc(SCC(=O)N2CCCCC2)o1	none (no result: CHT inh, CHT allo act)
O=C(O)c1cccc(NC2=C(Cl)C(=O)c3ccccc3C2=O)c1	T cruzi inh 64 (no result: CHT inh, CHT allo act)
Cc1ccc(-n2c(-c3ccccc3)cc(/C=N/NC(=O)CC#N)c2-c2ccccc2)cc1	T cruzi inh 65
Fc1ccccc1N1CCN(C2CCCN(Cc3cccc(C(F)(F)F)c3)C2)CC1 (stereo not given)	T cruzi inh 72
COC(=O)C1=Cc2cc(OC)cc([N+](=O)[O-])c2OC1N1CCOCC1 (stereo not given)	PolyA inhibitor inconclusive
Cc1ccc2nc(NC(=O)c3ccccn3)sc2c1	T cruzi inh 69
O=C(Nc1cccc(S(=O)(=O)c2cccc(NC(=O)c3ccco3)c2)c1)c1ccco1	T cruzi inh 55, PolyA inhibitor inconclusive
Cc1ccc(OCCNC(=O)CCc2ccccc2)cc1C	none
CCOc1ccc(CN2CCN(Cc3cccn3-c3cccnc3)CC2CCO)cc1 (stereo not given)	T cruzi inh 60
N#CCCn1cc(/C=N/NC(N)=S)c(-c2ccc(-c3ccccc3)cc2)n1	T cruzi inh 63
Cc1ccc(N2C(=O)N(CC(=O)Nc3ccc(C)cc3Cl)C(=O)C2C)cc1 (stereo not given)	none
